The record followed here is ChEMBL document CHEMBL1141363, “Synthesis and evaluation of novel heterocyclic MMP inhibitors” (Bioorg Med Chem Lett, 2007).

What is called IC50 is the concentration that inhibits the measured activity by half. The low end stands for greater potency, the high end for weaker potency.

The target in experiment [1] is Matrix metalloproteinase-9 (Homo sapiens, UniProt P14780). In words: Inhibition of MMP9. In short, it runs like this: (§1)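 Catalytic domains used at final levels of 85 nM (MMP-1), 24 nM (MMP-2), 18 nM (MMP-9) and 84 nM (MMP-12). Each enzyme was premixed with compound (serial 1:2 dilutions, 150 to 1.2) for 30 min at 37 °C. Substrate was added in 50 mM Hepes with 5 mM CaCl2 and 0.05% w/w Brij-35, pH 7.5, then incubated 30 min. Fluorescence read at ex 328/em 393 nm over 45 min, every 50 s.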
Sequence of Matrix metalloproteinase-9 (P14780 whole entry, the tested form may be a part): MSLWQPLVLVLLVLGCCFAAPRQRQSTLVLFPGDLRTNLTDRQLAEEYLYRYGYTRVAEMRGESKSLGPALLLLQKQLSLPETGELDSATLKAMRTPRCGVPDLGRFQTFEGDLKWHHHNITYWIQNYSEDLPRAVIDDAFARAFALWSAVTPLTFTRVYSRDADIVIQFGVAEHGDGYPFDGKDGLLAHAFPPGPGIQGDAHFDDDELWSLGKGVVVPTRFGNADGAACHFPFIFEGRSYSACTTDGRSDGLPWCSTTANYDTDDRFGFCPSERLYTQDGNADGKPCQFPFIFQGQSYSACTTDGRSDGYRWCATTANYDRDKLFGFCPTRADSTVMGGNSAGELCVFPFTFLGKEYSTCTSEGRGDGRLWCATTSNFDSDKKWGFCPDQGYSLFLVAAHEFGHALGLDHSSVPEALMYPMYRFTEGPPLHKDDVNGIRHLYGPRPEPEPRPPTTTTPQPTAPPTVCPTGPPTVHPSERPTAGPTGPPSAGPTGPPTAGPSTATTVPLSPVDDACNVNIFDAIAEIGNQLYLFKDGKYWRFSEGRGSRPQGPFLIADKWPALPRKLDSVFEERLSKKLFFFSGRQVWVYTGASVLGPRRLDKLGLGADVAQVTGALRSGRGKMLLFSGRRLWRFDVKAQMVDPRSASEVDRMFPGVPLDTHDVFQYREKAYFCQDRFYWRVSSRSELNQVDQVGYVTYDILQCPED

Experiment [2] addresses T1, Interstitial collagenase (Homo sapiens, UniProt P03956).
T1 sequence (P03956 whole entry): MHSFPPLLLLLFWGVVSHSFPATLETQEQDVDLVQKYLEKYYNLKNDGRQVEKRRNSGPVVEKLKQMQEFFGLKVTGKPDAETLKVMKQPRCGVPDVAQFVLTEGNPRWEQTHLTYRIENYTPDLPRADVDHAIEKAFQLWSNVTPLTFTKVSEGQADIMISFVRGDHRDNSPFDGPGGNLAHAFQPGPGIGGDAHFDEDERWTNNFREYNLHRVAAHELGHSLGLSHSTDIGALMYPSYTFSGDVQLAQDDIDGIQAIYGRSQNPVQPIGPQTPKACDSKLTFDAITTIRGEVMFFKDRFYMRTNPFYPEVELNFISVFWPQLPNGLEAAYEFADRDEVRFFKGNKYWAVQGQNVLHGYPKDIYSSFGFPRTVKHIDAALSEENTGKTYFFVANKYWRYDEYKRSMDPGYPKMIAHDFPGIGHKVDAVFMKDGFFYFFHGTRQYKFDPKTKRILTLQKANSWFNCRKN
In words: Inhibition of MMP1. An outline of the steps:
as §1

In experiment [3] the target is Macrophage metalloelastase (Homo sapiens, UniProt P39900). In words: Inhibition of MMP12. An outline of the steps:
as §1

For experiment [4], the target named is 72 kDa type IV collagenase (Homo sapiens, UniProt P08253). Kind of experiment: Inhibition of MMP2. In short, it runs like this: as §1
Sequence of 72 kDa type IV collagenase (P08253 whole entry): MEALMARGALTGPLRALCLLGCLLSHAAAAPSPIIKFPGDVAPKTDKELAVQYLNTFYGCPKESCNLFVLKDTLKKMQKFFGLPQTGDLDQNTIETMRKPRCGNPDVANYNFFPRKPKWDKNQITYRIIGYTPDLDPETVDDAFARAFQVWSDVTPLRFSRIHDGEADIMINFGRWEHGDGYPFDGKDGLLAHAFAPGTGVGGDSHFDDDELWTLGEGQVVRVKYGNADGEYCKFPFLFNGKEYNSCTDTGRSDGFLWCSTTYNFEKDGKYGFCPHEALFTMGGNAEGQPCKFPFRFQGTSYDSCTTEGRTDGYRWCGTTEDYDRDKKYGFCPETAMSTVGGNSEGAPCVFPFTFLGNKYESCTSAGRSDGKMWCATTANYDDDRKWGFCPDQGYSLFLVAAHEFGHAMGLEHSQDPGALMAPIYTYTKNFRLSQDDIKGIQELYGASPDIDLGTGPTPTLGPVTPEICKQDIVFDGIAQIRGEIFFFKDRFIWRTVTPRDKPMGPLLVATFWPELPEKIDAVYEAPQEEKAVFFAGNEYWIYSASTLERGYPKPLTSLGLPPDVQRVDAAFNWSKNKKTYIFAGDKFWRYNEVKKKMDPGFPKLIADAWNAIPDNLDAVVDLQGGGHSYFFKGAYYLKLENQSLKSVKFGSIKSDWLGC

Sequence of Macrophage metalloelastase (P39900 whole entry): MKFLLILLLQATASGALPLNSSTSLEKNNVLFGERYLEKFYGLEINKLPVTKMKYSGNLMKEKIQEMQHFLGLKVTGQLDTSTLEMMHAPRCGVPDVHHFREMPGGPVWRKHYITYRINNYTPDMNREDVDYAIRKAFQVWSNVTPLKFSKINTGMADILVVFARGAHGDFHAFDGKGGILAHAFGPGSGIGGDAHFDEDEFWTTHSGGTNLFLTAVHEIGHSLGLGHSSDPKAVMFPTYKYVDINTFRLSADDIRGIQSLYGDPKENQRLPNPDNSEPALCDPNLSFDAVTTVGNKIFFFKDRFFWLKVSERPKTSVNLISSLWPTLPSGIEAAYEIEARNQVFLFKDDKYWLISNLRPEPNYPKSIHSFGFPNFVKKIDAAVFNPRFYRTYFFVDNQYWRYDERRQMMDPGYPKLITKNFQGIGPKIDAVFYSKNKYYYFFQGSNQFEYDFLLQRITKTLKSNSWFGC

With `O=C(OCCOc1ccccc1)c1cccc(=O)[nH]1`, the IC50 in experiment [1] is 127 µM; in experiment [2] it was 59 µM; in experiment [3], 79 µM; in experiment [4] it was > 150 µM.

For the molecule `O=C(OC1CCC1)c1cccc(S)n1`, the IC50 in experiment [1] is 137 µM; in experiment [2] it was 135 µM; in experiment [3] it was > 150 µM; in experiment [4], > 150 µM.

In the case of `O=C(OCc1ccccc1)c1cccc(S)n1`, the IC50 in experiment [1] was determined as 88 µM; in experiment [2], 101 µM; in experiment [3] it was 82 µM; in experiment [4], 85 µM.

Consider `CC(C)OC(=O)c1cccc(S)n1`, for which the IC50 in experiment [1] is 132 µM; in experiment [2], 121 µM; in experiment [3], 146 µM; in experiment [4], > 150 µM.

As for `O=C(OCc1ccc(Cl)cc1)c1cccc(S)n1`, the IC50 in experiment [1] is 112 µM; in experiment [2], 126 µM; in experiment [3], 115 µM; in experiment [4] it was 96 µM.

With `c1ccc(CCn2nnc(Cc3cccnc3)n2)cc1`, the IC50 in experiment [1], in experiment [2], in experiment [3] and in experiment [4] was > 150 µM each time.

For `O=C(OCCCCOc1ccccc1)c1cccc(=O)[nH]1`, the IC50 in experiment [1] amounted to 94 µM; in experiment [2], 67 µM; in experiment [3], 82 µM; in experiment [4] it was 90 µM.

Turning to `O=C(OCc1cccc(Cl)c1)c1cccc(=O)[nH]1`, the IC50 in experiment [1] is 67 µM; in experiment [2], 25 µM; in experiment [3] it was 46 µM; in experiment [4], 5 µM.

With `O=C(OCc1ccc(Oc2ccccc2)cc1)c1cccc(S)n1`, the IC50 in experiment [1] was determined as 110 µM; in experiment [2] it was 114 µM; in experiment [3] it was 109 µM; in experiment [4], 93 µM.

As to `O=C(OCc1cccc(C(F)(F)F)c1)c1cccc(=O)[nH]1`, the half-inhibitory concentration (IC50) was > 150 µM in experiment [1], 28 µM in experiment [2], 82 µM in experiment [3] and > 150 µM in experiment [4].

Take `O=C(Oc1ccsc1)c1cccc(=O)[nH]1`: the IC50 in experiment [1] was determined as 67 µM; in experiment [2] it was 39 µM; in experiment [3] it was 62 µM; in experiment [4], 65 µM.

For the molecule `O=C(OCc1cccc(F)c1)c1cccc(=O)[nH]1`, the IC50 in experiment [1] worked out at 50 µM; in experiment [2], 28 µM; in experiment [3] it was 16 µM; in experiment [4] it was 70 µM.

Take `O=C(OCc1c(F)cccc1F)c1cccc(=O)[nH]1`: the IC50 came out at 60 µM in experiment [1], 35 µM in experiment [2], 60 µM in experiment [3] and 66 µM in experiment [4].

Turning to `O=C(OCc1cccc(F)c1)c1cccc(S)n1`, the IC50 in experiment [1] was 107 µM; in experiment [2] it was 119 µM; in experiment [3] it was 151 µM; in experiment [4], 124 µM.

Take `c1ccc(CCCn2cc(C3=NCCO3)nn2)cc1`: the IC50 in experiment [1], in experiment [2], in experiment [3] and in experiment [4] was > 150 µM in each case.

On to `COc1cccc(COC(=O)c2cccc(S)n2)c1`, for which the IC50 worked out at 93 µM in experiment [1], 86 µM in experiment [2], 78 µM in experiment [3] and 90 µM in experiment [4].

As to `CCCCCCOC(=O)c1cccc(S)n1`, the IC50 was determined as 109 µM in experiment [1], 115 µM in experiment [2], 105 µM in experiment [3] and 85 µM in experiment [4].

In the case of `O=C(OCc1ccc(Cl)cc1)c1cccc(=O)[nH]1`, the IC50 worked out at 68 µM in experiment [1], 26 µM in experiment [2], 47 µM in experiment [3] and 69 µM in experiment [4].

Regarding `O=C(OC/C=C/c1ccccc1)c1cccc(=O)[nH]1`, the IC50 in experiment [1] turned out to be 73 µM; in experiment [2] it was 86 µM; in experiment [3] it was 70 µM; in experiment [4] it was 90 µM.

Regarding `O=C(OCc1ccc(F)cc1)c1cccc(=O)[nH]1`, the IC50 in experiment [1] worked out at 3 µM; in experiment [2], 23 µM; in experiment [3], 65 µM; in experiment [4], 71 µM.

As to `O=C(OCc1c(F)c(F)c(F)c(F)c1F)c1cccc(=O)[nH]1`, the IC50 in experiment [1] was found to be 69 µM; in experiment [2] it was 19 µM; in experiment [3], 63 µM; in experiment [4], 64 µM.

Consider `Cc1ccc(COC(=O)c2cccc(=S)[nH]2)cc1`, for which the IC50 in experiment [1] was 119 µM; in experiment [2], > 150 µM; in experiment [3], 81 µM; in experiment [4], 98 µM.

As to `C(=C\c1ccccc1)/Cn1nnc(Cc2cccnc2)n1`, the half-inhibitory concentration (IC50) in experiment [1], in experiment [2], in experiment [3] and in experiment [4] was > 150 µM in each case.

Consider `O=C(OCc1ccc(C(F)(F)F)cc1)c1cccc(=O)[nH]1`, for which the IC50 in experiment [1] is 101 µM; in experiment [2], 24 µM; in experiment [3], 64 µM; in experiment [4], 112 µM.

`O=C(OCc1ccc(Br)cc1)c1cccc(=O)[nH]1`: the IC50 in experiment [1] came out at 114 µM; in experiment [2] it was 81 µM; in experiment [3] it was 105 µM; in experiment [4] it was 107 µM.

Take `O=C(OC1CCCCC1)c1cccc(S)n1`: the IC50 in experiment [1] is 91 µM; in experiment [2] it was 102 µM; in experiment [3] it was 87 µM; in experiment [4], 73 µM.

Regarding `O=C(OCc1ccccc1)c1cccc(=O)[nH]1`, the IC50 was 69 µM in experiment [1], 30 µM in experiment [2], 69 µM in experiment [3] and 65 µM in experiment [4].

On to `c1ccc(CCn2cc(C3=NCCO3)nn2)cc1`, for which the IC50 in experiment [1], in experiment [2], in experiment [3] and in experiment [4] was > 150 µM each time.

Consider `O=C(OCCc1ccccc1)c1cccc(=O)[nH]1`, for which the IC50 in experiment [1] amounted to 81 µM; in experiment [2], 47 µM; in experiment [3] it was 68 µM; in experiment [4], 69 µM.

`O=C(OCc1ccccc1F)c1cccc(=O)[nH]1`: the IC50 is 76 µM in experiment [1], 64 µM in experiment [2], 68 µM in experiment [3] and 71 µM in experiment [4].

Regarding `CC(C)OC(=O)c1cccc(=O)[nH]1`, the IC50 amounted to 67 µM in experiment [1], 31 µM in experiment [2], 67 µM in experiment [3] and 67 µM in experiment [4].

In the case of `CCCCCCn1cc(C2=NCCO2)nn1`, the half-inhibitory concentration (IC50) in experiment [1], in experiment [2], in experiment [3] and in experiment [4] was > 150 µM throughout.

Regarding `O=C(OCCCc1ccccc1)c1cccc(=S)[nH]1`, the IC50 worked out at 112 µM in experiment [1], 95 µM in experiment [2], 85 µM in experiment [3] and 100 µM in experiment [4].

Regarding `O=C(OCc1cccc(Oc2ccccc2)c1)c1cccc(=O)[nH]1`, the IC50 is > 150 µM in experiment [1], 68 µM in experiment [2], 118 µM in experiment [3] and > 150 µM in experiment [4].

Take `COc1cccc(COC(=O)c2cccc(=O)[nH]2)c1`: the IC50 in experiment [1] is 88 µM; in experiment [2], 69 µM; in experiment [3], 69 µM; in experiment [4], 70 µM.

Regarding `O=C(OCc1ccccc1Cl)c1cccc(=O)[nH]1`, the half-maximal inhibitory concentration (IC50) came out at 81 µM in experiment [1], 51 µM in experiment [2], 68 µM in experiment [3] and 69 µM in experiment [4].

As for `O=C(Oc1ccco1)c1cccc(=O)[nH]1`, the 50% inhibitory concentration (IC50) in experiment [1] was found to be 90 µM; in experiment [2] it was 46 µM; in experiment [3] it was 76 µM; in experiment [4], 111 µM.

As to `COc1ccc(COC(=O)c2cccc(=O)[nH]2)cc1`, the IC50 worked out at 100 µM in experiment [1], 99 µM in experiment [2], 105 µM in experiment [3] and 110 µM in experiment [4].

Turning to `O=C(OCc1cc(F)ccc1F)c1cccc(S)n1`, the IC50 in experiment [1] is 140 µM; in experiment [2], 114 µM; in experiment [3], 17 µM; in experiment [4] it was 79 µM.

For `CC(C)=CCOC(=O)c1cccc(=O)[nH]1`, the concentration for half-maximal inhibition (IC50) came to 69 µM in experiment [1], 37 µM in experiment [2], 67 µM in experiment [3] and 72 µM in experiment [4].

For `O=C(Oc1cccs1)c1cccc(=O)[nH]1`, the IC50 in experiment [1] came out at 70 µM; in experiment [2] it was 56 µM; in experiment [3] it was 65 µM; in experiment [4], 73 µM.

Consider `O=C(OCc1ccc(C(F)(F)F)cc1)c1cccc(=S)[nH]1`, for which the IC50 in experiment [1] was 141 µM; in experiment [2], > 150 µM; in experiment [3], 94 µM; in experiment [4] it was 125 µM.
